≈ marks a conversion by molar mass, not a printed value. Calls of active or inactive are those of the source. The calls are words filed in the database; no cut-off is given here.
Tests used:
[1] = target: Glycogen synthase kinase-3 beta (Homo sapiens, UniProt P49841); test: Inhibition of human recombinant GSK3-beta assessed as [gamma33]ATP transfer to biotinylated CREB-peptide substrate after 1 hr by scintillation counting
[2] = target: Interferon-induced, double-stranded RNA-activated protein kinase (Homo sapiens, UniProt P19525); test: Inhibition of PRKR
In short: (§1)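 Competition binding assay giving binding constant (Kd) from an 11-point quantitative affinity curve against each kinase in a selectivity panel; values reported in µM and as ratio over GSK3b.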

[3] = target: Dual specificity protein kinase CLK1 (Homo sapiens, UniProt P49759); test: Inhibition of CLK1
In short: (§2)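 Affinity measured as a binding constant (Kd) in a quantitative competition binding assay, not as a catalytic activity read-out. An 11-point concentration curve was run for each kinase. Kd values are given in µM. Each value is also expressed as a ratio over the Kd for GSK3b.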

[4] = target: Cyclin-dependent kinase 3 (Homo sapiens, UniProt Q00526); test: Inhibition of CDK3; in short: as §1
[5] = target: Mitogen-activated protein kinase 4 (Homo sapiens, UniProt P31152); test: Inhibition of ERK4; in short: as §2
Aurora kinase A = Aurora kinase A (Homo sapiens, UniProt O14965); test: Inhibition of AURKA; in short: as §1
[6] = target: Dual specificity tyrosine-phosphorylation-regulated kinase 1B (Homo sapiens, UniProt Q9Y463); test: Inhibition of DYRK1B; in short: as §1
[7] = Aqueous solubility at pH 6.6; assay type: physicochemical
[8] = target: Serine/threonine-protein kinase 16 (Homo sapiens, UniProt O75716); test: Inhibition of STK16; in short: as §2
[9] = target: Cyclin-dependent kinase 9 (Homo sapiens, UniProt P50750); test: Inhibition of CDK9; in short: as §1
[10] = target: Cyclin-dependent kinase 18 (Homo sapiens, UniProt Q07002); test: Inhibition of PCTK3; in short: as §2
[11] = target: Serine/threonine-protein kinase PLK4 (Homo sapiens, UniProt O00444); test: Inhibition of PLK4; in short: as §2
[12] = target: Mitogen-activated protein kinase 15 (Homo sapiens, UniProt Q8TD08); test: Inhibition of ERK8; in short: as §2
[13] = target: Dual specificity protein kinase CLK3 (Homo sapiens, UniProt P49761); test: Inhibition of CLK3; in short: as §2
[14] = target: Mitogen-activated protein kinase 6 (Homo sapiens, UniProt Q16659); test: Inhibition of ERK3; in short: as §2
[15] = target: Cyclin-dependent kinase 17 (Homo sapiens, UniProt Q00537); test: Inhibition of PCTK2; in short: as §2
[16] = target: Cyclin-dependent kinase 5 (Homo sapiens, UniProt Q00535); test: Inhibition of CDK5; in short: as §2
[17] = target: Protein kinase C alpha type (Homo sapiens, UniProt P17252); test: Inhibition of PKCalpha
[18] = target: Serine/threonine-protein kinase PLK1 (Homo sapiens, UniProt P53350); test: Inhibition of PLK1; in short: as §2
[19] = target: Cyclin-dependent kinase 2 (Homo sapiens, UniProt P24941); test: Inhibition of CDK2; in short: as §2
Aurora kinase B = Aurora kinase B (Homo sapiens, UniProt Q96GD4); test: Inhibition of AURKB; in short: as §2
Rattus norvegicus [20] = test: Antiosteoporosis activity in ovariectomized rat assessed as increase in bone mineral density in L5 vertebra at 30 mg/kg, po QD for 3 weeks by bone densitometer relative to control; assay type: functional, organism-based; set-up: dose 30 mg/kg
Rattus norvegicus [21] = test: Antiosteoporosis activity in ovariectomized rat assessed as increase in bone mineral density in distal femur at 30 mg/kg, po QD for 3 weeks by bone densitometer relative to control; assay type: functional, organism-based; set-up: dose 30 mg/kg
[22] = target: Mitogen-activated protein kinase 3 (Homo sapiens, UniProt P27361); test: Inhibition of ERK1; in short: as §2
[23] = target: Cyclin-dependent kinase 8 (Homo sapiens, UniProt P49336); test: Inhibition of CDK8; in short: as §2
[24] = target: Serine/threonine-protein kinase PLK3 (Homo sapiens, UniProt Q9H4B4); test: Inhibition of PLK3; in short: as §2
[25] = target: Mitogen-activated protein kinase 7 (Homo sapiens, UniProt Q13164); test: Inhibition of ERK5; in short: as §2
[26] = target: Mitogen-activated protein kinase 1 (Homo sapiens, UniProt P28482); test: Inhibition of ERK2; in short: as §2
Aurora kinase C = Aurora kinase C (Homo sapiens, UniProt Q9UQB9); test: Inhibition of AURKC; in short: as §2
Rattus norvegicus [27] = test: Antiosteoporosis activity in ovariectomized rat assessed as increase in bone mineral density in proximal tibia at 30 mg/kg, po QD for 3 weeks by bone densitometer relative to control; assay type: functional, organism-based; set-up: dose 30 mg/kg
[28] = target: Cyclin-dependent kinase 19 (Homo sapiens, UniProt Q9BWU1); test: Inhibition of CDK11; in short: as §2
[29] = target: Cyclin-dependent kinase 7 (Homo sapiens, UniProt P50613); test: Inhibition of CDK7; in short: as §2
[30] = target: Dual specificity protein kinase CLK2 (Homo sapiens, UniProt P49760); test: Inhibition of CLK2; in short: as §2
Rattus norvegicus [31] = test: Antiosteoporosis activity in ovariectomized rat assessed as increase in bone mineral density in whole femur at 30 mg/kg, po QD for 3 weeks by bone densitometer relative to control; assay type: functional, organism-based; set-up: dose 30 mg/kg
[32] = target: Dual specificity protein kinase TTK (Homo sapiens, UniProt P33981); test: Inhibition of TTK; in short: as §2
[33] = target: Dual specificity protein kinase CLK4 (Homo sapiens, UniProt Q9HAZ1); test: Inhibition of CLK4; in short: as §2
[34] = target: Glycogen synthase kinase-3 alpha (Homo sapiens, UniProt P49840); test: Inhibition of GSK3alpha; in short: as §2
Mus musculus [35] = test: Cmax in mouse at 10 mg/kg, ip; assay type: ADME, organism-based; set-up: dose 10 mg/kg, route intraperitoneal; conditions: in vivo, BLD = below limit of detection
Mus musculus [36] = test: AUC in mouse at 10 mg/kg, ip; assay type: ADME, organism-based, Plasma; set-up: dose 10 mg/kg, route intraperitoneal; conditions: in vivo, BLD = below limit of detection
Rattus norvegicus [37] = test: Cmax in rat at 25 mg/kg, po; conditions: in vivo
Rattus norvegicus [38] = test: AUC in rat at 25 mg/kg, po; conditions: plasma

Chain of Glycogen synthase kinase-3 beta (P49841 whole entry): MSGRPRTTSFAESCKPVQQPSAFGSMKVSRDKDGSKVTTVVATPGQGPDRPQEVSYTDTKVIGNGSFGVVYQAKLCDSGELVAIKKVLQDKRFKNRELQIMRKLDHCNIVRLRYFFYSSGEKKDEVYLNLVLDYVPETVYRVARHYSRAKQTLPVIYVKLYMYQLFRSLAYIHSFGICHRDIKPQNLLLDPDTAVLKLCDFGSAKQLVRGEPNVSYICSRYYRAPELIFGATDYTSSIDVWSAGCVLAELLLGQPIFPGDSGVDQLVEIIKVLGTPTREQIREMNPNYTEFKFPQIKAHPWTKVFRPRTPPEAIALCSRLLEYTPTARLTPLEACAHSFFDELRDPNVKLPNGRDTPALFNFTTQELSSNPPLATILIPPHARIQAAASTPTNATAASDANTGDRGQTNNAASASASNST
Chain of Serine/threonine-protein kinase 16 (O75716 whole entry): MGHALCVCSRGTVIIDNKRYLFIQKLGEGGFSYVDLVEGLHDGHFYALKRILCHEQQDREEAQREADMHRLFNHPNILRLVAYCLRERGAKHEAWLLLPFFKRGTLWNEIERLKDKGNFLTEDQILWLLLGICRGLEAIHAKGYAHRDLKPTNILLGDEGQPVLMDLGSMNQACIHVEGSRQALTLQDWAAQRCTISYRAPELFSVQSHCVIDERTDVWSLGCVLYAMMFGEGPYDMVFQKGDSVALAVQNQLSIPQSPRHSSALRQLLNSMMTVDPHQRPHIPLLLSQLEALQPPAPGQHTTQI
Chain of Dual specificity tyrosine-phosphorylation-regulated kinase 1B (Q9Y463 whole entry): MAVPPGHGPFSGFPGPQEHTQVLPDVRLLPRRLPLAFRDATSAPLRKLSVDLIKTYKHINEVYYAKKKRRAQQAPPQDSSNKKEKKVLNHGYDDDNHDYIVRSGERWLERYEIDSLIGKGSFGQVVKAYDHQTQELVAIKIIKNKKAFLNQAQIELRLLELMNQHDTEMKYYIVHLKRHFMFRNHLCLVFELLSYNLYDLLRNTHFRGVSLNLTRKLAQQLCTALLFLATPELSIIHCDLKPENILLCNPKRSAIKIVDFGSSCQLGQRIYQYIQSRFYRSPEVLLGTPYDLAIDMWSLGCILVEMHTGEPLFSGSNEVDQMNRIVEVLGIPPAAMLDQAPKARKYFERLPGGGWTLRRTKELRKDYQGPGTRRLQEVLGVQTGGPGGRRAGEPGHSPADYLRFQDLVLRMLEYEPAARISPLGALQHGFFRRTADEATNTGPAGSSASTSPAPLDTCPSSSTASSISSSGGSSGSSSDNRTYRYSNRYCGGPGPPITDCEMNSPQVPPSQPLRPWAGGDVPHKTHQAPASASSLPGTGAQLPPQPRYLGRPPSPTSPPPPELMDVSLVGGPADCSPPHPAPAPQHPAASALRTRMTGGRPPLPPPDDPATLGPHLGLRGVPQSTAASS
Chain of Serine/threonine-protein kinase PLK1 (P53350 whole entry): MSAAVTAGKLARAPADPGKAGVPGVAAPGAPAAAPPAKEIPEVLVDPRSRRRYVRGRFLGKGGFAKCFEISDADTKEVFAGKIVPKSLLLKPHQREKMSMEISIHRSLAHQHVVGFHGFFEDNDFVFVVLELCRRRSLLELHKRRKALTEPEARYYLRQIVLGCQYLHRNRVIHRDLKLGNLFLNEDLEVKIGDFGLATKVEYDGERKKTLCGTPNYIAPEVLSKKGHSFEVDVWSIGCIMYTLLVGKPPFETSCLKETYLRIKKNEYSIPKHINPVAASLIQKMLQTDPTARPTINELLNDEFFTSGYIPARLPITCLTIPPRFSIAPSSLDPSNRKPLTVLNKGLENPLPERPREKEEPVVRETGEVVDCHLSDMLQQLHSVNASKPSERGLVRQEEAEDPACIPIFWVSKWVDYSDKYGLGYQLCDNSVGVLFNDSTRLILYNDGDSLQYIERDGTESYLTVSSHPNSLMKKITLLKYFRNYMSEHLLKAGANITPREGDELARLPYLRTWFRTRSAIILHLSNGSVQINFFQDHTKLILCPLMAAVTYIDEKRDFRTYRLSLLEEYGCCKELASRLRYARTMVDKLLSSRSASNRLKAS
Chain of Dual specificity protein kinase CLK2 (P49760 whole entry): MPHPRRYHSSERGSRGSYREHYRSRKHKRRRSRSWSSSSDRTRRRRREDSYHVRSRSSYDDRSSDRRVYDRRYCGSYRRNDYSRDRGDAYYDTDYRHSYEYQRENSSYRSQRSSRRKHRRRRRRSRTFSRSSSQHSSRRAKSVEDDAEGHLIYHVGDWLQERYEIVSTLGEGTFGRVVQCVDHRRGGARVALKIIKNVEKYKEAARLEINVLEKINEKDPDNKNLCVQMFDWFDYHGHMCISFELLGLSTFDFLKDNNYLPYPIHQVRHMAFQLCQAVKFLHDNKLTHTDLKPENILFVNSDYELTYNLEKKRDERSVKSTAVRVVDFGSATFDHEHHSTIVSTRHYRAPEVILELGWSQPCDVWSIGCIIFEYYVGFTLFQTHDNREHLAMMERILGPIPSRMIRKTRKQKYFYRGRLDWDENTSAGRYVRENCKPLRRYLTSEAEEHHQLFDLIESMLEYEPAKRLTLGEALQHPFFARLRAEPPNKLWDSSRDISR
Chain of Dual specificity protein kinase CLK1 (P49759 whole entry): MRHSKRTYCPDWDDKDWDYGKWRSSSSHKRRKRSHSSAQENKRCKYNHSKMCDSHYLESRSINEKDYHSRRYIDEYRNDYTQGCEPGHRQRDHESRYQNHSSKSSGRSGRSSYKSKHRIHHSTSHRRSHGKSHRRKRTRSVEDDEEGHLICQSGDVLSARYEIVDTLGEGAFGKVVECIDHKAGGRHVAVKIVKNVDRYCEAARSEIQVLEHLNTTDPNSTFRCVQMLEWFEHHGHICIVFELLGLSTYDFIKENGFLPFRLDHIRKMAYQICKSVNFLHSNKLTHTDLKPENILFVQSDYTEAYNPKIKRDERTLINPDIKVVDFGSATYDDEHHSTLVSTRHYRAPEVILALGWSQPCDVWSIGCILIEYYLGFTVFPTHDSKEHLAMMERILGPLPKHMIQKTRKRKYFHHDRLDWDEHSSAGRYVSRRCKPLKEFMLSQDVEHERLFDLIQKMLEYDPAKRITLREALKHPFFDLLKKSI
Chain of Mitogen-activated protein kinase 3 (P27361 whole entry): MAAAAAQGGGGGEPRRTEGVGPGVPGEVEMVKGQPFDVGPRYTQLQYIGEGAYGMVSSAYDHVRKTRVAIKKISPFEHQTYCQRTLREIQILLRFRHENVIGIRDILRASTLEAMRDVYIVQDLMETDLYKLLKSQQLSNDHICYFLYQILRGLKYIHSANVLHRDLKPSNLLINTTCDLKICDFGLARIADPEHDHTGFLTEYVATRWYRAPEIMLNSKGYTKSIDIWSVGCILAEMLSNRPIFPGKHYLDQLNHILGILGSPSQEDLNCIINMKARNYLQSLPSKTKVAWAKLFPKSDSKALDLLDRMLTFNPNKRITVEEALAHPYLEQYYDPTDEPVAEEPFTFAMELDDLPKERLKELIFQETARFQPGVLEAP
Chain of Aurora kinase A (O14965 whole entry): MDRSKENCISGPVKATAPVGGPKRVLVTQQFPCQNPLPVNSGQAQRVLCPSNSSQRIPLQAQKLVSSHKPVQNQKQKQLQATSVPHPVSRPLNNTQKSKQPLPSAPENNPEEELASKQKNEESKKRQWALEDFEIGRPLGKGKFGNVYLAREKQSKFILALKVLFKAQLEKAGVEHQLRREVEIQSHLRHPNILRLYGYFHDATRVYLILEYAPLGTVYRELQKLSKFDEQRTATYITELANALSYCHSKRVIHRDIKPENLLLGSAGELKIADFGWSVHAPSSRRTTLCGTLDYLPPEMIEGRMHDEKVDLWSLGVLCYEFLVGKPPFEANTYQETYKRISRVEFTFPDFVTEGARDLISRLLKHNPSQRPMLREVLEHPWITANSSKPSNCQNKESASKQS
Chain of Cyclin-dependent kinase 18 (Q07002 whole entry): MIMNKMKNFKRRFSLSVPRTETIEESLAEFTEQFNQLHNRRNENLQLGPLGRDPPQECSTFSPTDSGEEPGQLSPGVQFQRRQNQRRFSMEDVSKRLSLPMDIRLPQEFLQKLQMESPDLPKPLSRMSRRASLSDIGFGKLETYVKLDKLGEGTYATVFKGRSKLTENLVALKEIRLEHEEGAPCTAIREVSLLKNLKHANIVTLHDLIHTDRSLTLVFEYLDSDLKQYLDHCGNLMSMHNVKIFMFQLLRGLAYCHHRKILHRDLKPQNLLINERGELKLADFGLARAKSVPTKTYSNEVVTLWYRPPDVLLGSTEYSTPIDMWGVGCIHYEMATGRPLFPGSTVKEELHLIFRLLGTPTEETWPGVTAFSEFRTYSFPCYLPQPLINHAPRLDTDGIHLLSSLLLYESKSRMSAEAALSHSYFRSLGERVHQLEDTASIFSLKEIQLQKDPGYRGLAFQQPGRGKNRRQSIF

Cn1cc(C2=C(c3ccc(-c4ccccc4)cc3)C(=O)NC2=O)c2ccccc21
IC50 [1]: 730 nM

Cn1cc(C2=C(c3cccc(NCC(O)CO)c3)C(=O)NC2=O)c2cc(F)ccc21 (racemic)
Kd [2]: 14000 nM | Kd [3]: 16 nM | Kd [4]: 80 nM | Kd [5]: 40000 nM | Kd (Aurora kinase A): 40000 nM | Kd [6]: 87 nM | solubility [7]: 104 µg/mL (≈ 254 µM) | Kd [8]: 230 nM | Kd [9]: 410 nM | Kd [10]: 110 nM | Kd [11]: 320 nM | Kd [12]: 32 nM | Kd [13]: 310 nM | Kd [14]: 40000 nM | Kd [15]: 69 nM | Kd [16]: 6800 nM | IC50 [17]: 400 nM | Kd [18]: 23000 nM | Kd [19]: 150 nM | Kd (Aurora kinase B): 40000 nM | Activity (Rattus norvegicus [20]): Active | Activity (Rattus norvegicus [21]): Active | Kd [22]: 40000 nM | Kd [23]: 40000 nM | Kd [24]: 40000 nM | Kd [25]: 5600 nM | Kd [26]: 40000 nM | Kd (Aurora kinase C): 23000 nM | Activity (Rattus norvegicus [27]): Active | Kd [28]: 40000 nM | Kd [29]: 41 nM | Kd [30]: 10 nM | Activity (Rattus norvegicus [31]): Active | Kd [32]: 6700 nM | Kd [33]: 110 nM | Kd [34]: 1.5 nM

COc1cccc(C2=C(c3c(C)n(C)c4ccccc34)C(=O)NC2=O)c1
IC50 [1]: 220 nM

Cn1cc(C2=C(Oc3ccccc3)C(=O)NC2=O)c2ccccc21
IC50 [1]: 2800 nM

COc1ccc(C2=C(c3cn(C)c4ccccc34)C(=O)NC2=O)c(OC)c1
IC50 [17]: 5500 nM | IC50 [1]: 2.4 nM

COc1ccc(C2=C(c3cn(C)c4ccccc34)C(=O)NC2=O)cc1OC
IC50 [17]: 6600 nM | IC50 [1]: 6.6 nM

Cn1cc(C2=C(c3c4n(c5ccccc35)CCN(C(N)=S)C4)C(=O)NC2=O)c2ccccc21
IC50 [17]: 1050 nM | IC50 [1]: 10 nM

COc1cccc(C2=C(c3cn(C)c4ccccc34)C(=O)NC2=O)c1
solubility [7]: < 0.5 µg/mL | Cmax (Mus musculus [35]): BLD | AUC (Mus musculus [36]): BLD | IC50 [17]: 6000 nM | IC50 [1]: 90 nM

COc1cccc(C2=C(c3cn(C)c4cc(C)ccc34)C(=O)NC2=O)c1
IC50 [17]: 2900 nM | IC50 [1]: 35 nM

COc1cccc(C2=C(c3cn(C)c4ccc(Cl)cc34)C(=O)NC2=O)c1
IC50 [17]: 1400 nM | IC50 [1]: 6.4 nM

Cn1cc(C2=C(Nc3ccccc3)C(=O)NC2=O)c2ccccc21
IC50 [1]: 350 nM

Cn1cc(C2=C(c3cccc(NCC(O)CO)c3)C(=O)NC2=O)c2cc(Cl)ccc21 (racemic)
solubility [7]: 42 µg/mL (≈ 98.6 µM) | IC50 [17]: 260 nM | IC50 [1]: 0.4 nM | Cmax (Rattus norvegicus [37]): 110 ng/mL | AUC (Rattus norvegicus [38]): 100 ng·h/mL

CN(C)c1nc2ccc1CCCN1C=C(C3=C(C(=O)NC3=O)c3cn(c4ccccc34)CCC2)N2C=CC=CC12 (stereo unspecified)
IC50 [1]: 7 nM

From ChEMBL document CHEMBL1154951, “Discovery of potent and bioavailable GSK-3beta inhibitors” (Bioorg Med Chem Lett, 2010)
